Source: the RNAGym collection of RNA variant scans (doi:10.1126/science.aae0568)
Fewer inactive variants are shown than the library holds.

B1: tRNA (parent)
chain: GUUCCGUUGGCGUAAUGGUAACGCGUCUCCCUCCUAAGGAGAAGACUGCGGGUUCGAGUCCCGUACGGAACG

Variants of: B1
Assay: yeast fitness relative to wild type (ratio to wild type); higher = fitter; tRNA-Arg(CCU), competitive growth, 37 C, YPD
How it was run: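 Changes in genotype frequencies gave Darwinian fitness relative to wild type. Frequencies were read by 100-nucleotide paired-end sequencing of gene amplicons before and after pooled Saccharomyces cerevisiae strains, carrying tRNA-Arg(CCU) gene variants at the native locus, were competed in YPD at 37°C for 24 hours in six replicates. A genotype was kept only with ≥ 100 starting reads, and estimates < 0.5 were set to 0.5.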

| Variant | yeast fitness |
| --- | --- |
| C22U C33G C34A A43C A65U | ≤ 0.5 |
| C22U A36C A65U G67C | ≤ 0.5 |
| C22U C30U A37G G68A | ≤ 0.5 |
| C22U A70U | 0.842 |
| C22U A43U C49U C55G C61U | 0.534 |
| C22U C24A G25U A42G | ≤ 0.5 |
| C22U C29U C33U A37C A43U C55A | ≤ 0.5 |
| C22U C33G G41C G56C G58A G63C A65U | ≤ 0.5 |
| C22U C29G | 0.657 |
| C22U G25A A43G U54A C62U | ≤ 0.5 |
| C22U A42G C61U | 0.612 |
| C22U C33U G52A C66U | ≤ 0.5 |
| C22U G63C G68U | ≤ 0.5 |
| C22U G58C C61A | ≤ 0.5 |
| C22U U26C G63U | ≤ 0.5 |
| C22U A65G | 0.835 |
| C22U A65C | 0.708 |
| C22U A65U | 0.748 |
| C22U C27A A45G G48C | ≤ 0.5 |
| C22U G38A A40C | 0.541 |
| C22G U54A C55U C66A | ≤ 0.5 |

| Variant | yeast fitness |
| --- | --- |
| C22G U26G C27G U53A | ≤ 0.5 |
| C22U G39C C62U | 0.51 |
| C22U A36G | 0.948 |
| C22G U28C C31G | 0.6 |
| C22U C49U G58A | 0.621 |
| C22U A43G A45C C46G G63A | 0.635 |
| C22U A40U C61A G68A | ≤ 0.5 |
| C22U A40U A43G A65U | 0.536 |
| C22U G25A A36G G51A C66U | ≤ 0.5 |
| C22G G63A G68U | ≤ 0.5 |
| C22G U32C G38C C60U | ≤ 0.5 |
| C22U C24G U28A A45C A57C C61U | 0.581 |
| C22U G23A C66G G67A | ≤ 0.5 |
| C22U C27G A40G A42G | ≤ 0.5 |
| C22U C49A A69G | ≤ 0.5 |
| C22U G39C | 0.731 |
| C22U G39A | 0.693 |
| C22U A36G C55A | ≤ 0.5 |
| C22U C29G A42G | 0.697 |
| C22U A45G G56C | 0.602 |
| C22U G67A | 0.78 |

| Variant | yeast fitness |
| --- | --- |
| C22U G67U | 0.808 |
| C22U C24G C34U A37G G44A | ≤ 0.5 |
| C22U U26G U35A A45G G50A | 0.648 |
| C22U G56C C60A C62G | 0.523 |
| C22U C30U C33U A45C G56C G68C | ≤ 0.5 |
| C22U U26A A40G G67C | ≤ 0.5 |
| C22U G52A C55A C66U | 0.526 |
| C22U C24A A42U C61U | 0.562 |
| C22U C27G G41A C55U | ≤ 0.5 |
| C22U C24U U28C C29G C33A G68C | 0.569 |
| C22U A40C C62U | 0.648 |
| C22G U35C C46U C55G | ≤ 0.5 |
| C22U C33G C55G | 0.537 |
| C22G G51A A70U | 0.665 |
| C22U C24G A69C | 0.539 |
| C22U A42G C55G | 0.567 |
| C22U G50A | 0.875 |
| C22U G50U | 0.669 |
| C22U G50C | 0.818 |
| C22U G58C C62G G63C | ≤ 0.5 |
| C22U C27G U28G U32G | ≤ 0.5 |

| Variant | yeast fitness |
| --- | --- |
| C22U C61G A69G | 0.574 |
| C22G U35A U47C C55U A69C | 0.542 |
| C22U C24G C30U G44A G56A | ≤ 0.5 |
| C22U G23C U26C C30A | 0.507 |
| C22U A45U C49A | ≤ 0.5 |
| C22G U54A C55U | ≤ 0.5 |
| C22G U32C | 1 |
| C22G U32G | 0.626 |
| C22U C61A C62U | 0.586 |
| C22U A40C G58C A69U | ≤ 0.5 |
| C22U G25A G41A C46A A69C | 0.599 |
| C22U C24U G50C | 0.618 |
| C22G G52A C55U | ≤ 0.5 |
| C22G U64A | 0.696 |
| C22U C34U A36U U53C | ≤ 0.5 |
| C22U C34G A40C C46G | ≤ 0.5 |
| C22G U32C G58A | 0.654 |
| C22U C29U C33U A37C C55A | 0.615 |
| C22G G51A A57U | ≤ 0.5 |
| C22U G38C | 0.747 |
| C22U G63C | 0.67 |
